# Data from ChEMBL document CHEMBL4257502, “Anti-cancer effect of a novel 2,3-didithiocarbamate-substituted naphthoquinone as a tumor metabolic suppressor in vitro and in vivo” (Medchemcomm, 2018).
# pIC50: −log10 of the molar value. The source made the active and inactive calls. The calls are words filed in the database; no cut-off is given here.
# What was measured:
# Homo sapiens [1] = species on record: Homo sapiens; test: Selectivity ratio of IC50 for recombinant human N-terminal His-tagged PKM1 expressed in Escherichia coli to IC50 for recombinant human N-terminal His-tagged PKM2 expressed in Escherichia coli
# Homo sapiens [2] = species on record: Homo sapiens; test: Selectivity ratio of IC50 for recombinant human N-terminal His-tagged PKL expressed in Escherichia coli to IC50 for recombinant human N-terminal His-tagged PKM2 expressed in Escherichia coli
# Pyruvate kinase PKM [3] = molecular target: T1, Pyruvate kinase PKM (Homo sapiens, UniProt P14618); test: Inhibition of PKM2 in human HCT116 cells assessed as reduction in beta-catenin-induced CCND1 gene expression at 20 uM after 8 hrs by RT-qPCR analysis; assay type: cell-based
# Procedure, shortened: (§1)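 HCT116 cells seeded at 5 × 10^5 per well and treated 24 h later with 20 μM for 8 h. RNA extracted with TRIzol and reverse-transcribed. GLUT1, LDH and CCND1 transcripts quantified by SYBR Green qPCR.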
# Target sequence in this assay (P14618 2-531 limits assumed): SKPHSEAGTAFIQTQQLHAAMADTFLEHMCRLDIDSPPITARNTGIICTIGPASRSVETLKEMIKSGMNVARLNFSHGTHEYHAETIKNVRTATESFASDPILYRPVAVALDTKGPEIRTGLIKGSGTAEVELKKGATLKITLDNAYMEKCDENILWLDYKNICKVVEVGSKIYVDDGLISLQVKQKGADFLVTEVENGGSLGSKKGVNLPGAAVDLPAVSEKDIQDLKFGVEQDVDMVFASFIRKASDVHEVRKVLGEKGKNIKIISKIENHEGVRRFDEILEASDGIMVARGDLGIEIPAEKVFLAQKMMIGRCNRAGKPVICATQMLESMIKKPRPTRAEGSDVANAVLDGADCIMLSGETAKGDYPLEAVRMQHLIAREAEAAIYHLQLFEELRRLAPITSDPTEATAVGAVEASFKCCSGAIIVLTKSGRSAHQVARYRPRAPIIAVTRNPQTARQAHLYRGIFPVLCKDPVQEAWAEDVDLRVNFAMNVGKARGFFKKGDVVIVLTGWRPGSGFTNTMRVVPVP
# Pyruvate kinase PKM [4] = molecular target: T1, Pyruvate kinase PKM; test: Inhibition of recombinant human N-terminal His-tagged PKM2 expressed in Escherichia coli preincubated for 25 mins in presence of PEP/FBP followed by ADP/NADH addition measured after 25 mins by PK-LDH assay
# Target sequence in this assay (P14618 whole entry): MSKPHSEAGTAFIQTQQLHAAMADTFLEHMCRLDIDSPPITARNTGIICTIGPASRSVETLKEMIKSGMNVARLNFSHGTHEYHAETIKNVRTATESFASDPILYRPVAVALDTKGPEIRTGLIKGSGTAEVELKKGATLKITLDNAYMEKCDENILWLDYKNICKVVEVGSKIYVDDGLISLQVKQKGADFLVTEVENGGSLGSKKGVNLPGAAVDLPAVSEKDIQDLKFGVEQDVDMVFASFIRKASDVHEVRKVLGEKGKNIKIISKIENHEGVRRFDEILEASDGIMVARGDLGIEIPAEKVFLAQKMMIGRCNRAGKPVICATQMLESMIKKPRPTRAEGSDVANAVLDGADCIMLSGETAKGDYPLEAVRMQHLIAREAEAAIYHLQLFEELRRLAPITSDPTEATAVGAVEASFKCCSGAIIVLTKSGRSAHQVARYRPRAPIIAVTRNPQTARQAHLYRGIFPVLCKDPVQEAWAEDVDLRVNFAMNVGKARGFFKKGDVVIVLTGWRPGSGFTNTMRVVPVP
# BEAS-2B = test: Cytotoxicity against human BEAS2B cells after 48 hrs by MTS assay; assay type: cell-based
# Procedure, shortened: (§2)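 Cells seeded at 5000–10 000 per well and treated 12 h later with a range of concentrations for 48 h. Viability read by MTS reduction. IC50 reported ± SD.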
# Pyruvate kinase PKM [5] = molecular target: T1, Pyruvate kinase PKM; test: Inhibition of recombinant human N-terminal His-tagged PKM1 expressed in Escherichia coli preincubated for 25 mins in presence of PEP/FBP followed by ADP/NADH addition measured after 25 mins by PK-LDH assay
# Target sequence in this assay (P14618 whole entry): as above
# Pyruvate kinase PKM [6] = molecular target: T1, Pyruvate kinase PKM; test: Inhibition of PKM2 in human HCT116 cells assessed as reduction in cMYC-induced GLUT1 gene expression at 20 uM after 8 hrs by RT-qPCR analysis; assay type: cell-based; procedure, shortened: as §1
# Target sequence in this assay (P14618 2-531 limits assumed): as the sequence (P14618 2-531 limits assumed) above
# MCF7 = test: Cytotoxicity against human MCF7 cells after 48 hrs by MTS assay; assay type: functional, cell-based; procedure, shortened: as §2
# HCT-116 [7] = test: Cytotoxicity against human HCT116 cells after 48 hrs by MTS assay; assay type: functional, cell-based; procedure, shortened: as §2
# B16 [8] = test: Antitumor activity against mouse B16 cells implanted in C57BL/6 mouse assessed as reduction in tumor weight at 50 mg/kg, ip administered every 2 days for 12 days relative to control; assay type: functional; parameters: scale not given: the % may be the effect or the level left
# Procedure, shortened: (§3)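 Female mice given 1 × 10^6 B16 cells subcutaneously in the armpit. Dosing began about 6 days later, once tumors appeared, with N = 7 per group. Compound or vehicle (5% v/v DMAC in olive oil) was given ip every two days at 25 or 50 mg kg–1. Tumor volume was measured every two days as V = L(S2)π/6. Tumors were weighed individually. T/C was taken as relative tumor volume growth rate.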
# Pyruvate kinase PKM [9] = molecular target: T1, Pyruvate kinase PKM; test: Inhibition of PKM2 in human HCT116 cells measured after 8 hrs by fluorescent PK-LDH assay; assay type: cell-based
# Procedure, shortened: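 HCT116 cells exposed to 2.5, 5, 10 or 20 μM for 8 h, then lysed in NP40 buffer. Lysate pyruvate kinase activity was measured immediately by fluorescent PK–LDH coupled assay.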
# Target sequence in this assay (P14618 2-531 limits assumed): as above
# B16 [10] = test: Cytotoxicity against mouse B16 cells after 48 hrs by MTS assay; assay type: functional, cell-based; procedure, shortened: as §2
# [11] = test system: spontaneous PTEN-deleted breast carcinoma (Mus musculus); test: Antitumor activity against mouse spontaneous PTEN-deleted breast carcinoma assessed as reduction in tumor weight at 50 mg/kg, ip administered every 2 days for 36 days relative to control; parameters: scale not given: the % may be the effect or the level left
# Pyruvate kinase PKM [12] = molecular target: T1, Pyruvate kinase PKM; test: Inhibition of PKM2 in human HCT116 cells assessed as reduction in cMYC-induced LDH gene expression at 20 uM after 8 hrs by RT-qPCR analysis; assay type: cell-based; procedure, shortened: as §1
# Target sequence in this assay (P14618 2-531 limits assumed): as above
# Mus musculus = test: Toxicity in C57BL/6 mouse implanted with mouse B16 cells assessed as effect on body weight at 25 to 50 mg/kg, ip administered every 2 days for 12 days; assay type: organism-based; conditions: in vivo; procedure, shortened: as §3
# [13] = test system: spontaneous PTEN-deleted breast carcinoma (Mus musculus); test: Antitumor activity against mouse spontaneous PTEN-deleted breast carcinoma assessed as reduction in tumor growth at 50 mg/kg, ip administered every 2 days for 36 days
# Pyruvate kinase PKLR = Pyruvate kinase PKLR (Homo sapiens, UniProt P30613); test: Inhibition of recombinant human N-terminal His-tagged PKL expressed in Escherichia coli preincubated for 25 mins in presence of PEP/FBP followed by ADP/NADH addition measured after 25 mins by PK-LDH assay
# HeLa = test: Cytotoxicity against human HeLa cells after 48 hrs by MTS assay; assay type: functional, cell-based; procedure, shortened: as §2
# HCT-116 [14] = test: Cytotoxicity against human HCT116 cells assessed as reduction in ATP production at 10 to 20 uM after 6 hrs by CellTiter-Glo luminescent assay; assay type: functional, cell-based
# Procedure, shortened: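 HCT116 cells seeded at 5 × 10^5 per well in 6-well plates. Exposed 24 h later to 10 μM or 20 μM for 6 h. Cellular ATP read by CellTiter-Glo luminescence.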
# B16 [15] = test: Antitumor activity against mouse B16 cells implanted in C57BL/6 mouse assessed as tumor weight at 25 mg/kg, ip administered every 2 days for 12 days relative to control; assay type: functional; procedure, shortened: as §3
# B16 [16] = test: Antitumor activity against mouse B16 cells implanted in ip dosed C57BL/6 mouse assessed as tumor growth inhibition administered every 2 days for 12 days; assay type: functional, organism-based; procedure, shortened: as §3
# B16 [17] = test: Antitumor activity against mouse B16 cells implanted in C57BL/6 mouse assessed as tumor volume at 50 mg/kg, ip administered every 2 days for 12 days measured during compound dosing relative to control; assay type: functional; procedure, shortened: as §3
# NCI-H1299 = test: Cytotoxicity against human NCI-H1299 cells after 48 hrs by MTS assay; assay type: functional, cell-based; procedure, shortened: as §2
# MDA-MB-231 = test: Cytotoxicity against human MDA-MB-231 cells after 48 hrs by MTS assay; assay type: functional, cell-based; procedure, shortened: as §2
# Chain of Pyruvate kinase PKLR (P30613 whole entry): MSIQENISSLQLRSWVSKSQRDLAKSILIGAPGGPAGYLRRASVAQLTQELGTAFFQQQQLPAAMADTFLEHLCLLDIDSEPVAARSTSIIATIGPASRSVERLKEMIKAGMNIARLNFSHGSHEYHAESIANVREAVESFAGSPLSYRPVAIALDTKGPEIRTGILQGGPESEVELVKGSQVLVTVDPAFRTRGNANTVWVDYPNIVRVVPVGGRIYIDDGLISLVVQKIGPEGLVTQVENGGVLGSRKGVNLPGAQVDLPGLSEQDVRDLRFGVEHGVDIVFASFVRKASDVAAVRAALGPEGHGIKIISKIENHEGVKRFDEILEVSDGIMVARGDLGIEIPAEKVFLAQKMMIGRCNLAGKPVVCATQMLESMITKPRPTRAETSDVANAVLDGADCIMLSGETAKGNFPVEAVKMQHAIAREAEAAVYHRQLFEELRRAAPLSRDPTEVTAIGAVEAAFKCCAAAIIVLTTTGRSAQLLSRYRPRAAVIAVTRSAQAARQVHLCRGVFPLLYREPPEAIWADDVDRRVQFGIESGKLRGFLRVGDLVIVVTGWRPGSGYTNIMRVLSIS
structure (smiles),measurement,setting,value
CC(C)=CC[C@@H](O)C1=CC(=O)c2c(O)ccc(O)c2C1=O,Ratio IC50,Homo sapiens [1],1.5
same,Ratio IC50,Homo sapiens [2],4.5
O=C1C(CSC(=S)N2CCCCC2)=C(CSC(=S)N2CCCCC2)C(=O)c2ccccc21,inhibition,Pyruvate kinase PKM [3],Active
same,pIC50,Pyruvate kinase PKM [4],6.06
same,pIC50,BEAS-2B,4.49
same,pIC50,Pyruvate kinase PKM [5],5.29
same,inhibition,Pyruvate kinase PKM [6],Active
same,Activity,MCF7,Dose-dependent effect
same,pIC50,"MCF7; MCF7, 48 h",7.21
same,Activity,HCT-116 [7],Dose-dependent effect
same,pIC50,"HCT-116 [7]; HCT-116, 48 h",7.11
same,Activity,B16 [8],30%
same,inhibition,Pyruvate kinase PKM [9],Dose-dependent effect
same,Activity,B16 [10],Dose-dependent effect
same,pIC50,"B16 [10]; B16, 48 h",6.98
same,Activity,[11],20%
same,Ratio IC50,Homo sapiens [1],5.8
same,inhibition,Pyruvate kinase PKM [12],Active
same,Activity,Mus musculus,Non-Toxic
same,Activity,[13],Active
same,pIC50,Pyruvate kinase PKLR,5.54
same,Activity,HeLa,Dose-dependent effect
same,pIC50,HeLa,6.91
same,Activity,HCT-116 [14],Active
same,Activity,B16 [15],12%
same,TGI,B16 [16],Dose-dependent effect
same,T/C,B16 [17],40%
same,Activity,NCI-H1299,Dose-dependent effect
same,pIC50,"NCI-H1299; NCI-H1299, 48 h",6.96
same,Activity,MDA-MB-231,Dose-dependent effect
same,pIC50,"MDA-MB-231; MDA-MB-231, 48 h",6.87
same,Ratio IC50,Homo sapiens [2],3.3
